The values below come from ChEMBL document CHEMBL4376841, “Discovery of a Synergistic Inhibitor of cAMP-Response Element Binding Protein (CREB)-Mediated Gene Transcription with 666-15” (J Med Chem, 2019).

Broadly, the IC50 is the concentration needed to halve the response being measured. As usually defined, the solubility is how much of the substance goes into solution per volume. Read a high solubility as a readily soluble substance.

Each structure is given as a SMILES string. Activity calls are given as the source filed them. The calls are words filed in the database; no cut-off is given here. Where only a bound is given, the exact number is not on record here.

A short description of series [1]: Inhibition of CREB (unknown origin) expressed in HEK293T cells assessed as inhibition of forskolin-induced CREB transcription activity incubated for 30 mins by luciferase reporter gene assay. The settings on record: Homo sapiens, HEK-293T, 0.5 h. Format: cell-based. Summed up: (§1)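 HEK293T cells were transfected for 3 h with pCRE-RLuc (Renilla luciferase driven by three tandem CRE copies), then replated and left to attach overnight. Compounds, alone or combined, were added 30 min before Fsk (10 μM), followed by 5 h at 37 °C. Renilla luciferase was normalised to well protein (RLU/μg). IC50 came from nonlinear regression; at least two independent experiments in triplicate.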
On the technique in general: Reporter assays use an easily measured gene product as a stand-in for the process of interest.

Series [2] can be described thus: Drug metabolism in pH 7.4 PBS assessed as 3-(3-aminopropoxy)-N-(4-chloro-2-hydroxy-phenyl)naphthalene-2-carboxamide formation by NMR analysis.
Series [3] in a line: Solubility in ddIH2O. To be noted: ddIH2O (double-deionized water). It counts as physicochemical.
The nature of series [4]: Drug metabolism in pH 7.4 PBS assessed as 3,4-Dihydronaphtho[2,3-f][1,4]oxazepin-5(2H)-one formation by NMR analysis.
Series [5] is described as follows: Drug metabolism in pH 7.4 PBS assessed as tert-butyl 3-(3-(2-(tert-butoxycarbonyloxy)-4-chlorophenylcarbamoyl)naphthalen-2-yloxy)propylcarbamate formation by NMR analysis.
Series [6] is filed under the species Homo sapiens. Kind of series: Inhibition of CREB in HEK293T cells assessed as inhibition of Fsk-induced NR4A2 gene expression at 5 uM pre-incubated for 1 hr before Fsk stimulation for 45 mins by qRT-PCR analysis. Format: cell-based. In a few lines:
(§2)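 HEK293T cells in DMEM/10% FBS were pretreated with compounds, singly or in combination, for 1 h, then stimulated with Fsk (10 μM) for 45 min. Total RNA was isolated and NR4A2 transcript measured by qRT-PCR using the ΔΔCt method, with HPRT as reference. SEM of two independent experiments in triplicate; Student t-test.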

The test system of series [7] is MDA-MB-231. Nature of the series: Growth inhibition of human MDA-MB-231 cells at 0.5 to 1 uM incubated for 72 hrs by MTT assay. It counts as functional, cell-based. In a few lines:
(§3)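 MDA-MB-231 cells were seeded at 1000/well, attached overnight, then given compounds (alone or combined) for 72 h at 37 °C. MTT (0.5 mg/mL) was added for 3 h, formazan dissolved in DMSO, and A570 read. Growth % = 100×(A_treated − A_initial)/(A_control − A_initial), with time-0 baseline.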
For orientation: Tetrazolium assays rely on reduction of a dye to a coloured formazan, in cell work by metabolically active cells.

The species entered for series [8] is Homo sapiens. Nature of the series: Synergistic potentiation of 50 nM 2-(3-(2-Aminoethoxy)-2-naphthamido)-5-chlorophenyl 3-(3- Aminopropoxy)-2-naphthoate Dihydrochloride-induced inhibition of CREB in HEK293T cells assessed as inhibition of Fsk-induced NR4A2 gene expression at 5 uM pre-incubated for 1 hr before Fsk stimulation for 45 mins by qRT-PCR analysis. Format: cell-based. In a few lines:
as §2

The nature of series [9]: Inhibition of Kix-Kid interaction (unknown origin) by biochemical split Renilla luciferase complementation assay. Also on record: species or system Homo sapiens.
The species named for series [10] is Homo sapiens. Kind of series: Synergistic potentiation of 2-(3-(2-Aminoethoxy)-2-naphthamido)-5-chlorophenyl 3-(3- Aminopropoxy)-2-naphthoate Dihydrochloride-induced inhibition of CREB (unknown origin) expressed in HEK293T cells assessed as inhibition of forskolin-induced CREB transcription activity by measuring combination index at 5 to 10 uM incubated for 30 mins by luciferase reporter gene assay based Chou-Talalay method. It counts as cell-based. In a few lines: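 CRE-driven Renilla luciferase reporter in transfected HEK293T cells. Combinations were added 30 min before Fsk (10 μM) for 5 h. Activity was normalised to protein. Combination indexes were calculated by the Chou-Talalay method: CI > 1.0 antagonism, CI = 1.0 additive, CI < 1.0 synergy.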

The species named for series [11] is Homo sapiens. Kind of series: Synergistic potentiation of 2-(3-(2-Aminoethoxy)-2-naphthamido)-5-chlorophenyl 3-(3- Aminopropoxy)-2-naphthoate Dihydrochloride-induced inhibition of CREB (unknown origin) expressed in HEK293T cells assessed as inhibition of forskolin-induced CREB transcription activity at 5 to 10 uM incubated for 30 mins by luciferase reporter gene assay. It counts as cell-based. Summed up:
as §1

Series [12] has as its system MDA-MB-231. Nature of the series: Synergistic potentiation of 2-(3-(2-Aminoethoxy)-2-naphthamido)-5-chlorophenyl 3-(3- Aminopropoxy)-2-naphthoate Dihydrochloride-induced growth inhibition of human MDA-MB-231 cells incubated for 72 hrs by MTT assay. Format: functional. Summed up: as §3
A short description of series [13]: Drug level in pH 7.4 PBS treated with 2-(3-(2-Aminoethoxy)-2-naphthamido)-5-chlorophenyl 3-(3- Aminopropoxy)-2-naphthoate Dihydrochloride assessed as compound formation by NMR analysis. Format: physicochemical. The settings on record: buffer.

On to `Cl.Cl.NCCCOc1cc2ccccc2cc1C(=O)Oc1cc(Cl)ccc1NC(=O)c1cc2ccccc2cc1OCCN`, for which the IC50 in series [1] was 0.25 µM. Besides, the values for the Drug metabolism result in series [2], in series [4] and in series [5] were “Metabolite detected”, 29% and 47%, respectively. Also, in series [3], the solubility was more than 100 mg/mL.
In series [3], `Cl.NCCCOc1cc2ccccc2cc1C(=O)NCCOc1cc2ccccc2cc1C(=O)Nc1ccc(Cl)cc1O` came in with a solubility of less than 0.5 mg/mL.
With `NCCCOc1cc2ccccc2cc1C(=O)Nc1ccc(Cl)cc1O`, the inhibition result in [6] is “inactive”. The “growth inhibition (GI)” value in series [7] was “inactive”. The result in [8] and in [11] was Active. Besides, the IC50 in series [1] was 26.3 µM; in [9] it was more than 50 µM. Moreover, the CI in [10] and in series [12] was less than 1 in each case. Moreover, the Drug uptake result in series [13] was “Active”.
With `CC(C)(C)OC(=O)NCCCOc1cc2ccccc2cc1C(=O)Nc1ccc(Cl)cc1OC(=O)C(C)(C)C`, the Drug uptake entry in series [13] is “Active”.
Consider `O=C1NCCOc2cc3ccccc3cc21`, for which the IC50 in series [1] is more than 50 µM. In series [11], the outcome was inactive. For the same molecule, in series [13], the Drug uptake result is given as “Active”.
